Measurements as given in ChEMBL document CHEMBL3804753, “Substituted quinolines as noncovalent proteasome inhibitors” (Bioorg Med Chem, 2016).

Experiments:
[1] = compound: Cc1cc(C)c2cc(C3=CCCCC3)c(C)nc2c1; experiment: Mixed type inhibition of human 20S proteasome chymotryptic-like activity using Suc-LLVY-AMC as substrate assessed as Vmax for substrate at 7 uM by Lineweaver-Burk plot analysis (reference value: 0.1959 to 0.2691 umol/min)
How it was run: (§1)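 Kinetics of CT-L activity of purified human 20S proteasome with Suc-LLVY-AMC substrate increased stepwise. Measured at five compound concentrations or vehicle, 37 °C. Fluorescence of released AMC gave rates.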

[2] = compound: Cc1cc(C)c2cc(C3=CCCCC3)c(C)nc2c1; experiment: Mixed type inhibition of human 20S proteasome chymotryptic-like activity using Suc-LLVY-AMC as substrate assessed as Vmax for substrate at 9 uM by Lineweaver-Burk plot analysis (reference value: 0.1959 to 0.2691 umol/min); how it was run: as §1
[3] = compound: Cc1cc(C)c2cc(C3=CCCCC3)c(C)nc2c1; experiment: Mixed type inhibition of human 20S proteasome chymotryptic-like activity using Suc-LLVY-AMC as substrate assessed as Vmax for substrate at 6 uM by Lineweaver-Burk plot analysis (reference value: 0.1959 to 0.2691 umol/min); how it was run: as §1
[4] = compound: Cc1cc(C)c2cc(C3=CCCCC3)c(C)nc2c1; experiment: Mixed type inhibition of human 20S proteasome chymotryptic-like activity using Suc-LLVY-AMC as substrate assessed as Vmax for substrate at 10 uM by Lineweaver-Burk plot analysis (reference value: 0.1959 to 0.2691 umol/min ); how it was run: as §1
[5] = compound: Cc1cc(C)c2cc(C3=CCCCC3)c(C)nc2c1; experiment: Mixed type inhibition of human 20S proteasome chymotryptic-like activity using Suc-LLVY-AMC as substrate assessed as Vmax for substrate at 4 uM by Lineweaver-Burk plot analysis (reference value: 0.1959 to 0.2691 umol/min); how it was run: as §1
[6] = compound: Cc1cc(C)c2cc(C3=CCCCC3)c(C)nc2c1; experiment: Mixed type inhibition of human 20S proteasome chymotryptic-like activity using Suc-LLVY-AMC as substrate assessed as Vmax for substrate at 8 uM by Lineweaver-Burk plot analysis (reference value: 0.1959 to 0.2691 umol/min); how it was run: as §1
[7] = compound: Cc1cc(C)c2cc(C3=CCCCC3)c(C)nc2c1; experiment: Mixed type inhibition of human 20S proteasome chymotryptic-like activity using Suc-LLVY-AMC as substrate assessed as Vmax for substrate at 5 uM by Lineweaver-Burk plot analysis (reference value: 0.1959 to 0.2691 umol/min); how it was run: as §1

B1: Proteasome Macropain subunit MB1 (Homo sapiens), P28074 (protein)
chain: MALASVLERPLPVNQRGFFGLGGRADLLDLGPGSLSDGLSLAAPGWGVPEEPGIEMLHGTTTLAFKFRHGVIVAADSRATAGAYIASQTVKKVIEINPYLLGTMAGGAADCSFWERLLARQCRIYELRNKERISVAAASKLLANMVYQYKGMGLSMGTMICGWDKRGPGLYYVDSEGNRISGATFSVGSGSVYAYGVMDRGYSYDLEVEQAYDLARRAIYQATYRDAYSGGAVNLYHVREDGWIRVSSDNVADLHEKYSGSTP
- Vmax [1]: 0.0674 µmol/min
- Vmax [2]: 0.0466 µmol/min
- Vmax [3]: 0.0703 µmol/min
- Vmax [4]: 0.0329 µmol/min
- Vmax [5]: 0.0959 µmol/min
- Vmax [6]: 0.0587 µmol/min
- Vmax [7]: 0.0924 µmol/min
